Laboratory results from ChEMBL document CHEMBL2321659, “Design, synthesis, and biological evaluation of indenoisoquinoline rexinoids with chemopreventive potential” (J Med Chem, 2013).

Key:
[1] = Cytotoxicity against African green monkey COS1 cells assessed as cell survival; format: cell-based; design: concentration or dose not given beside the values; details: chlorocebus aethiops, COS-1 cells; read-out: Activity
[2] = biological target: T1, Retinoic acid receptor RXR-alpha (Homo sapiens, UniProt P19793); experiment: Activation of human RXRalpha activity expressed in COS1 cells after 12 hrs by RXRE-luciferase reporter gene assay; format: cell-based, COS-1
T1 sequence (P19793 whole entry): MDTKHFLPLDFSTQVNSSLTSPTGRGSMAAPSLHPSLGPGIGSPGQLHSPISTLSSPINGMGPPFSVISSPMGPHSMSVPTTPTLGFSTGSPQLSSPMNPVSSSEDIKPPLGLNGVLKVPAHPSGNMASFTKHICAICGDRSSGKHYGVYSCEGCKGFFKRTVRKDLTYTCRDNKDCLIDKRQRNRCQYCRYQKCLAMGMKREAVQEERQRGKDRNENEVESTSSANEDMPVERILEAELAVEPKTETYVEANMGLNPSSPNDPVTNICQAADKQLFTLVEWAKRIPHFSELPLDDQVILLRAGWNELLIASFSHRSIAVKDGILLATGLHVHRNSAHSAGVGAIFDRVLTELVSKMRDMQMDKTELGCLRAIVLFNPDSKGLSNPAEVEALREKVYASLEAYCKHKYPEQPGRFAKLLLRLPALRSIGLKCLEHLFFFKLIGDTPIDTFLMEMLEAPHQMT

[3] = biological target: T2, Retinoic acid receptor RXR-alpha (Homo sapiens) (UniProt P19793); experiment: Activation of human RXRalpha activity expressed in COS1 cells assessed as induction ratio at 50 uM after 12 hrs by RXRE-luciferase reporter gene assay relative to untreated control; format: cell-based; details: COS-1
T2 sequence (whole entry): T1 sequence (P19793 whole entry)
How it was run: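 COS-1 cells transiently co-transfected per well with 100 ng RXRE-firefly luciferase reporter, 50 ng human RXRα expression vector and 3 ng Renilla luciferase vector using Lipofectamine 2000 for 24 h, then exposed to compound for a further 12 h. Dual-luciferase read-out. Induction ratio taken at 50 µM test concentration.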

| Structure (SMILES) | viability [1] [%] | EC50 [2] [µM] | Ratio [3] |
| --- | --- | --- | --- |
| NCCCn1c2c(c3ccc(NCC(=O)O)cc3c1=O)C(=O)c1ccccc1-2 | 61.2 | 8.4 | > 1 |
| CN(C)CCCn1c2c(c3ccc(C#N)cc3c1=O)C(=O)c1ccccc1-2 | 54.8 | > 20.7 | > 1 |
| CNCCCn1c2c(c3ccc(Br)cc3c1=O)C(=O)c1ccccc1-2 | 31.3 | 10.7 | > 1 |
| COc1ccc2c(c1)C(=O)c1c-2n(CCCN)c(=O)c2ccccc12 | 46.8 | 4.84 | > 1 |
| CNCCCn1c2c(c3ccc([N+](=O)[O-])cc3c1=O)C(=O)c1ccccc1-2 | 33.1 | – | < 1 |
| O=C1c2ccccc2-c2c1c1ccc(Br)cc1c(=O)n2CCCN1CCOCC1 | 100 | – | < 1 |
| CN(C)CCCn1c2c(c3ccc(Br)cc3c1=O)C(=O)c1ccccc1-2 | 48.5 | 18.4 | > 1 |
| COC(=O)c1ccc2c3c(n(CCCN(C)C)c(=O)c2c1)-c1ccccc1C3=O | 21.7 | 19.5 | > 1 |
| NCCCn1c2c(c3ccc([N+](=O)[O-])cc3c1=O)C(=O)c1ccccc1-2 | 32.1 | – | < 1 |
| O=C(O)CCn1c2c(c3ccc(Br)cc3c1=O)C(=O)c1ccccc1-2 | 98 | – | < 1 |
| CN(C)CCCn1c2c(c3ccc([N+](=O)[O-])cc3c1=O)C(=O)c1ccccc1-2 | 83.7 | – | < 1 |
| CN(C)c1ccc2c3c(n(CCCN)c(=O)c2c1)-c1ccccc1C3=O | 30.6 | – | < 1 |
| CNc1ccc2c3c(n(CCCN)c(=O)c2c1)-c1ccccc1C3=O | 45.9 | – | – |
| CC(=O)Nc1ccc2c3c(n(CCCN)c(=O)c2c1)-c1ccccc1C3=O | 69.2 | > 34.7 | – |
| Cc1cc2c(cc1C1(c3ccc(C(=O)O)cn3)CC1)C(C)(C)CCC2(C)C | 84.3 | – | – |
| NCCn1c2c(c3ccccc3c1=O)C(=O)c1ccccc1-2 | 30.7 | 15.9 | 8.2 |
| NCCCn1c2c(c3ccc(C(=O)O)cc3c1=O)C(=O)c1ccccc1-2 | 83.7 | – | < 1 |
| COc1cc2c3c(n(CCCN)c(=O)c2cc1OC)-c1ccc(F)cc1C3=O | 23.8 | – | < 1 |
| CNCCCn1c2c(c3ccc(N)cc3c1=O)C(=O)c1ccccc1-2 | 53 | – | – |
| O=C1c2ccccc2-c2c1c1ccccc1c(=O)n2CCCn1ccnc1 | 100 | – | < 1 |
| C[N+](C)(C)CCCn1c2c(c3ccccc3c1=O)C(=O)c1ccccc1-2 | 99.4 | – | < 1 |
| COC(=O)c1ccc2c3c(n(CCCN)c(=O)c2c1)-c1ccccc1C3=O | 55 | – | < 1 |
| COc1ccc2c(c1)C(=O)c1c-2n(CCCN)c(=O)c2cc(OC)c(OC)cc12 | – | – | < 1 |
| CNc1ccc2c3c(n(CCCN)c(=O)c2c1)-c1ccccc1C3O (centres undefined) | – | – | < 1 |
| COC(=O)/C=C/c1ccc2c3c(n(CCCN)c(=O)c2c1)-c1ccccc1C3=O | 90.4 | – | < 1 |
| O=C1c2ccccc2-c2c1c1ccc([N+](=O)[O-])cc1c(=O)n2CCCCl | – | – | < 1 |
| Cn1c2c(c3ccc([N+](=O)[O-])cc3c1=O)C(=O)c1ccccc1-2 | – | – | < 1 |
